Assay results from ChEMBL document CHEMBL4028845, “Design, Synthesis, and Properties of a Potent Inhibitor of Pseudomonas aeruginosa Deacetylase LpxC” (J Med Chem, 2017).
In brackets after ≈: the same amount, converted by molar mass.

Key:
[1] = tested on: Stenotrophomonas maltophilia; test: Antibacterial activity against Stenotrophomonas maltophilia NB55011 after 18 to 24 hrs; format: functional
Outline: (§1)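 Broth MIC per CLSI guidelines in cation-adjusted Mueller Hinton broth. Compounds were dissolved and serially diluted in DMSO (carbapenems in water) before addition to plates. Incubation was at 37 °C for 18−24 h. MIC is the lowest concentration preventing visible growth. MIC50/MIC90 are the concentrations inhibiting 50% or 90% of isolates tested.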

Klebsiella oxytoca = test: Antibacterial activity against Klebsiella oxytoca NB30007 after 18 to 24 hrs; format: functional; outline: as §1
Klebsiella aerogenes = test: Antibacterial activity against Enterobacter aerogenes NB24004 after 18 to 24 hrs; format: functional; outline: as §1
Burkholderia cepacia = test: Antibacterial activity against Burkholderia cepacia NB49016 after 18 to 24 hrs; format: functional; outline: as §1
Proteus mirabilis = test: Antibacterial activity against Proteus mirabilis NB32022 after 18 to 24 hrs; format: functional; outline: as §1
Alcaligenes = test: Antibacterial activity against Alcaligenes xylosus NB56002 after 18 to 24 hrs; format: functional; outline: as §1
Acinetobacter baumannii = test: Antibacterial activity against Acinetobacter baumannii NB48015 after 18 to 24 hrs; format: functional; outline: as §1
Pseudomonas aeruginosa [2] = test: Antibacterial activity against Pseudomonas aeruginosa clinical isolate after 18 to 24 hrs; format: functional
Pseudomonas aeruginosa [3] = test: Antibacterial activity against hypersusceptible Pseudomonas aeruginosa Z61 after 18 to 24 hrs; format: functional; outline: as §1
Pseudomonas aeruginosa [4] = test: Antibacterial activity against Pseudomonas aeruginosa PAO1 K767 after 18 to 24 hrs; format: functional; outline: as §1
Pseudomonas aeruginosa [5] = test: Antibacterial activity against mexAB-oprM deficient Pseudomonas aeruginosa K1119 after 18 to 24 hrs; format: functional; outline: as §1
[6] = target: T1, UDP-3-O-acyl-N-acetylglucosamine deacetylase (Pseudomonas aeruginosa (strain ATCC 15692 / PAO1 / 1C / PRS 101 / LMG12228), UniProt P47205); test: Inhibition of Pseudomonas aeruginosa LpxC using UDP-3-O-(R-hydroxydecanoyl)-N-acetylglucosamine as substrate preincubated for 30 mins followed by substrate addition measured after 20 mins by LC-MS/MS analysis
T1 sequence (P47205 whole entry): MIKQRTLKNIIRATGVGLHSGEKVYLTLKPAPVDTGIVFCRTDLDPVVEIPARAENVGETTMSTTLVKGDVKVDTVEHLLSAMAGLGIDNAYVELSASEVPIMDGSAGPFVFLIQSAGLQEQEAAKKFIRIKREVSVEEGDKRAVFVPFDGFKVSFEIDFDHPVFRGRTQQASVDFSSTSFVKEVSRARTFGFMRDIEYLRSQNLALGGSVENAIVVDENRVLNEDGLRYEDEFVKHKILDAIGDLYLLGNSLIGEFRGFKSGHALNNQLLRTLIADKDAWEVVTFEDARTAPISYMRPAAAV

[7] = Cytotoxicity against human K562 cells assessed as reduction in cell viability after 72 hrs by WST1 assay; format: cell-based
Outline: (§2)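 Cells were grown and assayed in medium with 10% heat-inactivated FBS and exposed to compound for 72 h. Metabolic activity was read as WST-1 cleavage to formazan at A450, with puromycin as positive control. CC50 (50% reduction in viability) was calculated from dose-response curves.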

[8] = Solubility of the compound at pH 6.8 by high throughput screening assay; format: physicochemical; conditions: buffer
[9] = Cytotoxicity against human HepG2 cells assessed as reduction in cell viability after 72 hrs by WST1 assay; format: cell-based; outline: as §2

Compound	MIC50 (Pseudomonas aeruginosa [2]) [µg/mL]	MIC90 (Pseudomonas aeruginosa [2]) [µg/mL]	MIC (Pseudomonas aeruginosa [3]) [µg/mL]	MIC (Pseudomonas aeruginosa [4]) [µg/mL]	MIC (Pseudomonas aeruginosa [5]) [µg/mL]	IC50 [6] [nM]	also measured
O=C(O)c1cn(C2CC2)c2cc(N3CCNCC3)c(F)cc2c1=O [CIPROFLOXACIN]	–	–	–	–	–	–	MIC [1]: 0.5 µg/mL (≈ 1.51 µM); MIC (Klebsiella oxytoca): ≤ 0.03 µg/mL; MIC (Klebsiella aerogenes): > 16 µg/mL; MIC (Burkholderia cepacia): 0.5 µg/mL (≈ 1.51 µM); MIC (Proteus mirabilis): ≤ 0.03 µg/mL; MIC (Alcaligenes): 2 µg/mL (≈ 6.04 µM); MIC (Acinetobacter baumannii): 0.5 µg/mL (≈ 1.51 µM)
NC[C@H]1O[C@H](O[C@H]2[C@H](O)[C@@H](O[C@H]3O[C@H](CO)[C@@H](O)[C@H](N)[C@H]3O)[C@H](N)C[C@@H]2N)[C@H](N)C[C@@H]1O [TOBRAMYCIN]	2 (≈ 4.28 µM)	> 128	–	–	–	–	–
C[C@@H](O)[C@H]1C(=O)N2C(C(=O)O)=C(SCCNC=N)C[C@H]12 [IMIPENEM ANHYDROUS]	2 (≈ 6.68 µM)	16 (≈ 53.4 µM)	–	–	–	–	–
CC#CCOc1ccc(C(=O)N[C@H](C(=O)NO)[C@H](C)N)cc1	–	–	1 (≈ 3.28 µM)	1 (≈ 3.28 µM)	0.5 (≈ 1.64 µM)	16.4	–
C[C@@H](N)[C@H](NC(=O)c1ccc(N2CCOCC2)cc1)C(=O)NO	–	–	32 (≈ 99.3 µM)	> 128	16 (≈ 49.6 µM)	1640	–
CC(C)(O/N=C(\C(=O)N[C@@H]1C(=O)N2C(C(=O)[O-])=C(C[n+]3ccccc3)CS[C@H]12)c1csc(N)n1)C(=O)O [CEFTAZIDIME]	4 (≈ 7.32 µM)	> 128	–	–	–	–	–
C[C@@H](O)[C@H]1C(=O)N2C(C(=O)O)=C(S[C@@H]3CN[C@H](CNS(N)(=O)=O)C3)[C@H](C)[C@H]12 [DORIPENEM]	1 (≈ 2.38 µM)	32 (≈ 76.1 µM)	–	–	–	–	–
C[C@@H](O)[C@H]1C(=O)N2C(C(=O)O)=C(S[C@@H]3CN[C@H](C(=O)N(C)C)C3)[C@H](C)[C@H]12 [MEROPENEM]	2 (≈ 5.22 µM)	32 (≈ 83.4 µM)	–	–	–	–	–
CC1(C)S[C@@H]2[C@H](NC(=O)[C@H](C(=O)O)c3ccsc3)C(=O)N2[C@H]1C(=O)O [TICARCILLIN]	128 (≈ 333 µM)	> 128	–	–	–	–	–
C[C@@H](NCC(=O)N1CCNC(=O)C1)[C@H](NC(=O)c1ccc(C#Cc2ccccc2)cc1)C(=O)NO	–	–	4 (≈ 8.38 µM)	32 (≈ 67 µM)	0.5 (≈ 1.05 µM)	4.19	CC50 at 72 h [7]: > 100000 nM; solubility [8]: 0.392 µM
CC#CCOc1ccc(C(=O)NC(C(=O)NO)C(C)(C)N)cc1 (racemic)	–	–	0.25 (≈ 0.783 µM)	2 (≈ 6.26 µM)	0.25 (≈ 0.783 µM)	–	–
COLISTIN	0.5	2	–	–	–	–	–
CC#CCOc1ccc(C(=O)N[C@H](C(=O)NO)[C@@H](C)N)cc1	–	–	0.5 (≈ 1.64 µM)	2 (≈ 6.55 µM)	0.25 (≈ 0.819 µM)	19.7	CC50 at 72 h [7]: > 419000 nM; solubility ([8]; read-out: solubility): 295 µg/mL; CC50 at 72 h [9]: > 419000 nM
CCc1ccc(-c2ccc(C(=O)N[C@H](C(=O)NO)[C@@H](C)NCC(=O)O)cc2)cc1	–	–	32 (≈ 80.1 µM)	128 (≈ 320 µM)	1 (≈ 2.5 µM)	1	–
C[C@@H](N)[C@H](NC(=O)c1ccc(OC(C)(C)C)cc1)C(=O)NO	–	–	4 (≈ 12.9 µM)	32 (≈ 103 µM)	1 (≈ 3.23 µM)	268	–
